These results are taken from ChEMBL document CHEMBL1145483, “A Candida albicans petite mutant strain with uncoupled oxidative phosphorylation overexpresses MDR1 and has diminished susceptibility to fluconazole and voriconazole” (2007).

What all share (assay type): functional
Assay [1] has as its system Candida albicans. Description: Antimicrobial activity against Candida albicans SC5314 after 48 hrs by broth macrodilution method. The settings on record: SC5314, 48 h. The essentials:
(§1)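 MICs were determined by standard broth macrodilution following the NCCLS M27-A yeast reference method, with readings at 24 h and 48 h. Strains were parental SC5314 and P5, a petite mutant with uncoupled oxidative phosphorylation recovered from SC5314 after serial passage through mouse spleens.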

The test system of assay [2] is Candida albicans. Description: Antimicrobial activity against Candida albicans P5 after 48 hrs by broth macrodilution method. The following applies: P5, 48 h. The essentials: as §1
For assay [3], the system named is Candida albicans. Description: Antimicrobial activity against Candida albicans SC5314 after 24 hrs by broth macrodilution method. The following applies: SC5314, 24 h. The essentials: as §1
Assay [4] relates to Candida albicans. Description: Antimicrobial activity against Candida albicans P5 after 24 hrs by broth macrodilution method. The following applies: P5, 24 h. The essentials:
as §1

Assay [5] concerns Candida albicans. In words: Ratio of MIC for Candida albicans P5 mutant to MIC for Candida albicans SC5314. The essentials: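 The ratio is the P5 MIC divided by the SC5314 MIC, with both MICs obtained by standard broth macrodilution (NCCLS M27-A yeast reference method) and read at 24 h and 48 h. P5 is a petite mutant of SC5314 with uncoupled oxidative phosphorylation.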

Converted amounts (≈) assume the structure as drawn.

In the case of `C[C@@H]1[C@H](O)[C@@H](C)/C=C/C=C/C=C/C=C/C=C/C=C/C=C/[C@H](O[C@@H]2O[C@H](C)[C@@H](O)[C@H](N)[C@@H]2O)C[C@@H]2O[C@](O)(C[C@@H](O)C[C@@H](O)[C@H](O)CC[C@@H](O)C[C@@H](O)CC(=O)O[C@H]1C)C[C@H](O)[C@H]2C(=O)O` [AMPHOTERICIN B], the minimal inhibitory concentration (MIC) (in general, the lowest concentration that inhibits growth of the organism) is 0.125 µg/mL (≈ 0.135 µM) in assay [1], 0.125 µg/mL (≈ 0.135 µM) in assay [2], 0.06 µg/mL (≈ 0.0649 µM) in assay [3] and 0.06 µg/mL (≈ 0.0649 µM) in assay [4].

With `CCCCNC(=O)n1c(NC(=O)OC)nc2ccccc21` [BENOMYL], the minimal inhibitory concentration (MIC) in assay [1], in assay [2], in assay [3] and in assay [4] was 20 µg/mL (≈ 68.9 µM) in each case.

In the case of `C[C@H]1CCC/C=C/[C@@H]2C[C@H](O)C[C@H]2[C@H](O)/C=C/C(=O)O1` [BREFELDIN A], the MIC in assay [1] was determined as 8 µg/mL (≈ 28.5 µM); in assay [2] it was 32 µg/mL (≈ 114 µM); in assay [3], 4 µg/mL (≈ 14.3 µM); in assay [4] it was 16 µg/mL (≈ 57.1 µM).

For the molecule `C/C=C/C/C=C/CCC(=O)[C@H]1O[C@H]1C(N)=O` [CERULENIN], the MIC in assay [1] is 2 µg/mL (≈ 8.96 µM); in assay [2], 8 µg/mL (≈ 35.8 µM); in assay [3], 2 µg/mL (≈ 8.96 µM); in assay [4], 4 µg/mL (≈ 17.9 µM).

With `C[C@@H]1C[C@@H]([C@H](O)CC2CC(=O)NC(=O)C2)C(=O)[C@@H](C)C1` [CYCLOHEXIMIDE], the MIC in assay [1] came out at 400 µg/mL (≈ 1420 µM); in assay [2], 800 µg/mL (≈ 2840 µM); in assay [3], 400 µg/mL (≈ 1420 µM); in assay [4] it was 400 µg/mL (≈ 1420 µM).

As to `OC(Cn1cncn1)(Cn1cncn1)c1ccc(F)cc1F` [FLUCONAZOLE], the MIC is 0.125 µg/mL (≈ 0.408 µM) in assay [1], 1 µg/mL (≈ 3.27 µM) in assay [2], 0.125 µg/mL (≈ 0.408 µM) in assay [3] and 1 µg/mL (≈ 3.27 µM) in assay [4]. Besides, in assay [5], the Ratio was 8.

As for `CN(C)c1ccc(C(=C2C=CC(=[N+](C)C)C=C2)c2ccc(N(C)C)cc2)cc1.[Cl-]` [GENTIAN VIOLET], the minimal inhibitory concentration (MIC) in assay [1] was 0.4 µg/mL; in assay [2], 0.4 µg/mL; in assay [3], 0.2 µg/mL; in assay [4], 0.2 µg/mL.

For `CCC(C)n1ncn(-c2ccc(N3CCN(c4ccc(OC[C@H]5CO[C@](Cn6cncn6)(c6ccc(Cl)cc6Cl)O5)cc4)CC3)cc2)c1=O` (stereo not given in full) [ITRACONAZOLE], the minimum inhibitory concentration (MIC) in assay [1], in assay [2], in assay [3] and in assay [4] was 0.016 µg/mL (≈ 0.0227 µM) throughout.

For `CC(=O)N1CCN(c2ccc(OC[C@H]3CO[C@](Cn4ccnc4)(c4ccc(Cl)cc4Cl)O3)cc2)CC1` [KETOCONAZOLE], the MIC in assay [1], in assay [2], in assay [3] and in assay [4] was 0.064 µg/mL (≈ 0.12 µM) throughout.

For `CC/N=c1\cc2oc3cc(NCC)c(C)cc3c(-c3ccccc3C(=O)OCC)c-2cc1C.Cl` [RHODAMINE 6G HYDROCHLORIDE], the MIC in assay [1], in assay [2], in assay [3] and in assay [4] was 8 µg/mL throughout.

As for `Cc1cc(C)nc(NC(=O)NS(=O)(=O)c2ccccc2C(=O)O)n1` [SULFOMETURON], the minimum inhibitory concentration (MIC) in assay [1], in assay [2], in assay [3] and in assay [4] was 10 µg/mL (≈ 28.5 µM) each time.

For `C[C@@H](c1ncncc1F)[C@](O)(Cn1cncn1)c1ccc(F)cc1F` [VORICONAZOLE], the MIC in assay [1] is 0.004 µg/mL (≈ 0.0115 µM); in assay [2], 0.032 µg/mL (≈ 0.0916 µM); in assay [3], 0.004 µg/mL (≈ 0.0115 µM); in assay [4], 0.032 µg/mL (≈ 0.0916 µM). In assay [5], the Ratio was found to be 8.
